Measurements gathered from unrelated publications.
Each line is one published result; the experiments were not run side by side.
Target: Tyrosine-protein kinase ZAP-70 (ZAP70, Homo sapiens, UniProt P43403)
One construct used (P43403 1-619): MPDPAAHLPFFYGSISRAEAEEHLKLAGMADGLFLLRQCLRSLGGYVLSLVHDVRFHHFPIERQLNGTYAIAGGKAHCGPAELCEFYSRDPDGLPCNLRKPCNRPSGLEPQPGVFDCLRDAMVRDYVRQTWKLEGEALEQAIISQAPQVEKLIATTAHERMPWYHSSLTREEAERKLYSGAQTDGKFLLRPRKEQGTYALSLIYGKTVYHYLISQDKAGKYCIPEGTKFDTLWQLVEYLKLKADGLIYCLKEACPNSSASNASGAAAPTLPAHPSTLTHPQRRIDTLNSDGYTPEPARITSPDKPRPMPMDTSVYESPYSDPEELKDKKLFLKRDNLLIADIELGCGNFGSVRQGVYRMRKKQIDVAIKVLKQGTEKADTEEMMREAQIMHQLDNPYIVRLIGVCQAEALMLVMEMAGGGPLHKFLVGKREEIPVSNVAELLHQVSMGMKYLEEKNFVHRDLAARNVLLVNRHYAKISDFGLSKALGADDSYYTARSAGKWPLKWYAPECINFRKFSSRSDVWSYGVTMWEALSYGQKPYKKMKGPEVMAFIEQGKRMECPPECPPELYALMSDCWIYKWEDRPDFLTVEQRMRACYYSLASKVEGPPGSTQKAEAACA

| Structure (SMILES) | read-out | action | technique | concentration | measurement | value |
| --- | --- | --- | --- | --- | --- | --- |
| C#Cc1cnc(Nc2ccnc(CO)c2)nc1Nc1ccccc1S(C)(=O)=NC#N (stereo not drawn) | cell-free assay |  |  | 1 µM | remaining signal | 100% |
| CC#CC(=O)N1CCC[C@H]1c1nc(-c2ccc(C(=O)Nc3ccccn3)cc2)c2c(N)nccn12 | enzyme activity | inhibitor |  | 1 µM | inhibition | 8% |
| CN1CCN(C(=O)c2ccc(NC(=O)Nc3ccc(N(C)c4ccnc(Nc5ccc(CS(C)(=O)=O)cc5)n4)cc3)cc2)CC1 | binding |  |  | 1 µM | remaining binding | 65% |
| C=CC(=O)N1CCC([C@@H]2CCNc3c(C(N)=O)c(-c4ccc(Oc5ccccc5)cc4)nn32)CC1 | enzyme activity | inhibitor |  | 1 µM | inhibition | 2% |
| CCCCC(=O)Nc1ccc(-c2ccc3ncn(CCC)c(=O)c3c2)cn1 | binding |  | competition with immobilised ligand | 0.5 µM | remaining binding | 98% |
| N#Cc1ccc(NC(=O)Nc2ccccc2)cc1 | cell-free assay |  | competition with immobilised ligand | 25 µM | remaining binding | 91% |
| COc1ccc2oc(-c3ccc4nc(N)oc4c3)c/c(=N\c3ccccc3NC(=O)CCN)c2c1 | binding |  |  | 1 µM | remaining binding | 88% |
| CC(C)S(=O)(=O)c1ccc2nccc(Nc3ccc4sc(C5CCCC5)nc4c3)c2c1 | enzyme activity | inhibitor |  | 1 µM | activity vs control | 100% |
| Cc1ccc(NC(=O)c2ccnc(C(F)(F)F)c2)cc1-c1cc(OCCO)nc(N2CCOCC2)c1 | binding |  |  | 1 µM | remaining binding | 100% |
